Assay results from different studies.
Each line is one published result; the experiments were not run side by side.
Target: Ribosomal protein S6 kinase beta-1 (RPS6KB1, Homo sapiens, UniProt P23443)

Structure (SMILES) | test | setting | measurement | result
CCCCC(=O)Nc1ccc(-c2ccc3ncn(CCC)c(=O)c3c2)cn1 | binding, competition with immobilised ligand | 0.5 µM | remaining binding | 98%
COc1ccc2oc(-c3ccc4nc(N)oc4c3)c/c(=N\c3ccccc3NC(=O)CCN)c2c1 | binding | 1 µM | remaining binding | 98%
C=CC(=O)N1CCC([C@@H]2CCNc3c(C(N)=O)c(-c4ccc(Oc5ccccc5)cc4)nn32)CC1 | enzyme activity, inhibitor | 1 µM | inhibition | 1%
CC(C)S(=O)(=O)c1ccc2nccc(Nc3ccc4sc(C5CCCC5)nc4c3)c2c1 | enzyme activity, inhibitor | 1 µM | activity vs control | 110%
C[C@H]1CC[C@H](n2c3cnccc3c3cnc(Nc4ccc5c(n4)CCN(C(=O)CO)C5)nc32)CC1 | cell-free assay | 1 µM | remaining signal | 78%
CO[C@@H]1[C@H](N(C)C(=O)c2ccccc2)C[C@H]2O[C@]1(C)n1c3ccccc3c3c4c(c5c6ccccc6n2c5c31)C(=O)NC4 | enzyme activity, inhibitor | 1 µM | inhibition | 36%
Cc1ccc(NC(=O)c2ccnc(C(F)(F)F)c2)cc1-c1cc(OCCO)nc(N2CCOCC2)c1 | binding | 1 µM | remaining binding | 100%
Cc1cc(O)c(-c2ccc([C@@H](C)CN(C)C)cc2)c2c1[nH]c(=O)c1sccc12 | enzyme activity, inhibitor | 0.1 µM | inhibition | -5.29%
